The array DNA melting data of Ke et al. (doi:10.1101/2024.01.08.574731)

Assays:
[1] = folding enthalpy; higher = less favourable; fluorescence melt of hairpins on a sequencing array, two-state fit; conditions: sodium 0.088 M
Method in brief: (§1)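 To match UV melts, fitted temperatures were raised by 9.35 °C. These fits were bootstrapped two-state models that gave melting temperature and folding enthalpy, combined by inverse variance over four replicates. The input was normalised Cy3 fluorescence of library hairpins with annealed Cy3 and quencher oligos on a sequenced MiSeq flow cell, imaged in 50 mM Na-HEPES pH 8.0, 25 mM NaCl in 2.5 °C steps up to 60 °C.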

[2] = melting temperature; fluorescence melt of hairpins on a sequencing array, two-state fit, raised by 9.35 °C to match UV melts; conditions: sodium 0.088 M
Method in brief: as §1

GCAAGACGAAAGTCCTGC (((.(((....))).)))
folding enthalpy [1]: -26.4 kcal/mol
Tm [2]: 48.7 °C

GCAAGAGAAATCTTGC ((((((....))))))
folding enthalpy [1]: -38.3 kcal/mol
Tm [2]: 52.8 °C

GCAAGCCCGAAAGGGTGC (((..(((....))))))
folding enthalpy [1]: -14.4 kcal/mol
Tm [2]: 47.2 °C

GCAAGCGAAAGCTGGTGC ((((((....)))..)))
folding enthalpy [1]: -20.9 kcal/mol
Tm [2]: 47.6 °C

GCAAGCGAAAGCTGTTGC ((((((....)))..)))
folding enthalpy [1]: -15.7 kcal/mol
Tm [2]: 45.9 °C

GCAAGCGAAAGCTTTTGC ((((((....)))..)))
folding enthalpy [1]: -12.8 kcal/mol
Tm [2]: 42.2 °C

GCAAGGACGAAAGTCTGC (((..(((....))))))
folding enthalpy [1]: -17.5 kcal/mol
Tm [2]: 44.6 °C

GCAAGGCGAAAGCGTAGC ((.(.((....)).).))
folding enthalpy [1]: -11.6 kcal/mol
Tm [2]: 40.5 °C

GCAAGGCGAAAGCTATGC (((..((....))..)))
folding enthalpy [1]: -20.8 kcal/mol
Tm [2]: 42.4 °C

GCAAGGCGAAAGCTTTGC ((((.((....)).))))
folding enthalpy [1]: -39 kcal/mol
Tm [2]: 63.9 °C

GCAAGTCCGAAAGGATGC (((..(((....))))))
folding enthalpy [1]: -16.1 kcal/mol
Tm [2]: 37.7 °C

GCAAGTGGAAACACCTGC (((.(((....))).)))
folding enthalpy [1]: -25.3 kcal/mol
Tm [2]: 40.5 °C

GCAATCCGAAAGGATGC (((.(((....))))))
folding enthalpy [1]: -26 kcal/mol
Tm [2]: 56.4 °C

GCAATCGAAAGATTCTGC ((((((....)))..)))
folding enthalpy [1]: -16 kcal/mol
Tm [2]: 33.7 °C

GCAATCGAAAGATTGTGC ((((((....)))..)))
folding enthalpy [1]: -27.1 kcal/mol
Tm [2]: 51.1 °C

GCAATCGCGAAAGCGTGC (((..(((....))))))
folding enthalpy [1]: -12.5 kcal/mol
Tm [2]: 44 °C

GCAATCGGAAACAATTGC (((((.(....).)))))
folding enthalpy [1]: -27.9 kcal/mol
Tm [2]: 38 °C

GCAATCGGAAACGACTGC (((.(((....))).)))
folding enthalpy [1]: -28.9 kcal/mol
Tm [2]: 45.1 °C

GCAATCTCGAAAGAGTGC (((..(((....))))))
folding enthalpy [1]: -24.5 kcal/mol
Tm [2]: 43.2 °C

GCAATGCGAAAGCACCGC ((..(((....)))..))
folding enthalpy [1]: -9.88 kcal/mol
Tm [2]: 33 °C

GCAATGCGAAAGCCCTGC (((..((....))..)))
folding enthalpy [1]: -10.3 kcal/mol
Tm [2]: 28.4 °C

GCAATGCGAAAGCCTCGC ((.(.((....)).).))
folding enthalpy [1]: -10.9 kcal/mol
Tm [2]: 31.5 °C

GCAATGCGAAAGCGCTGC (((..((....))..)))
folding enthalpy [1]: -20 kcal/mol
Tm [2]: 49.2 °C

GCAATGCGAAAGCTATGC (((..((....))..)))
folding enthalpy [1]: -20.4 kcal/mol
Tm [2]: 50.6 °C

GCAATGCGAAAGCTTCGC ((.(.((....)).).))
folding enthalpy [1]: -11.9 kcal/mol
Tm [2]: 44 °C

GCAATGCGAAAGCTTGGC ((.(.((....)).).))
folding enthalpy [1]: -19.1 kcal/mol
Tm [2]: 40.6 °C

GCAATGTCGAAAGACTGC (((..(((....))))))
folding enthalpy [1]: -20.3 kcal/mol
Tm [2]: 44.9 °C

GCAATTCGAAAGAAATGC (((.(((....))).)))
folding enthalpy [1]: -36.8 kcal/mol
Tm [2]: 46.1 °C

GCAATTCGAAAGAATGC (((.(((....))))))
folding enthalpy [1]: -29.3 kcal/mol
Tm [2]: 48.1 °C

GCACAACGAAAGTTATGC (((.(((....))).)))
folding enthalpy [1]: -34.9 kcal/mol
Tm [2]: 44.5 °C

GCACAACGAAAGTTCTGC (((.(((....))).)))
folding enthalpy [1]: -26.1 kcal/mol
Tm [2]: 36.8 °C

GCACAAGCGAAAGCTTGC (((..(((....))))))
folding enthalpy [1]: -7.33 kcal/mol
Tm [2]: 37.8 °C

GCACACCGAAAGGTATGC (((.(((....))).)))
folding enthalpy [1]: -32.8 kcal/mol
Tm [2]: 50.8 °C

GCACACCGAAAGGTCTGC (((.(((....))).)))
folding enthalpy [1]: -26.5 kcal/mol
Tm [2]: 47 °C

GCACACGAAAGTGAGTGC ((((((....)))..)))
folding enthalpy [1]: -30.9 kcal/mol
Tm [2]: 51.7 °C

GCACACGCGAAAGCGTGC (((..(((....))))))
folding enthalpy [1]: -5.12 kcal/mol
Tm [2]: 45 °C

GCACACGGAAACATGCGC ((.((.(....).)).))
folding enthalpy [1]: -19.6 kcal/mol
Tm [2]: 30.2 °C

GCACACGGAAACGTATGC (((.(((....))).)))
folding enthalpy [1]: -28 kcal/mol
Tm [2]: 45.2 °C

GCACACGGAAACGTGTAC (.(((((....))))).)
folding enthalpy [1]: -13.8 kcal/mol
Tm [2]: 41.2 °C

GCACAGCGAAAGCAGTGC ((((.((....)).))))
folding enthalpy [1]: -34.1 kcal/mol
Tm [2]: 69.2 °C

GCACAGCGAAAGCCATGC (((..((....))..)))
folding enthalpy [1]: -11.9 kcal/mol
Tm [2]: 38 °C

GCACAGCGAAAGCCGAGC ((.(.((....)).).))
folding enthalpy [1]: -12.6 kcal/mol
Tm [2]: 39.3 °C

GCACAGCGAAAGCCGTGC ((((.((....)).))))
folding enthalpy [1]: -24.4 kcal/mol
Tm [2]: 65.6 °C

GCACAGCGAAAGCGGGGC ((.(.((....)).).))
folding enthalpy [1]: -34.6 kcal/mol
Tm [2]: 65.9 °C

GCACAGCGAAAGCTAGGC ((..(((....)))..))
folding enthalpy [1]: -15.4 kcal/mol
Tm [2]: 45.2 °C

GCACAGCGAAAGCTCCGC ((..(((....)))..))
folding enthalpy [1]: -9.89 kcal/mol
Tm [2]: 28.1 °C

GCACAGCGAAAGCTTCGC ((..(((....)))..))
folding enthalpy [1]: -12.4 kcal/mol
Tm [2]: 39.8 °C

GCACAGGAAACTGTGC ((((((....))))))
folding enthalpy [1]: -36.1 kcal/mol
Tm [2]: 67 °C

GCACAGGGAAACCCGTGC ((((.((....)).))))
folding enthalpy [1]: -36.8 kcal/mol
Tm [2]: 55.4 °C

GCACAGGGAAACCTACGC ((..(((....)))..))
folding enthalpy [1]: -15.8 kcal/mol
Tm [2]: 34.9 °C

GCACAGGGAAACCTATGC (((.(((....))).)))
folding enthalpy [1]: -24.2 kcal/mol
Tm [2]: 37.1 °C

GCACAGGGAAACCTGCAC (..((((....))))..)
folding enthalpy [1]: -10.3 kcal/mol
Tm [2]: 28.4 °C

GCACAGTCGAAAGACTGC (((..(((....))))))
folding enthalpy [1]: -8.86 kcal/mol
Tm [2]: 39.3 °C

GCACATCGAAAGATCTGC (((.(((....))).)))
folding enthalpy [1]: -28.3 kcal/mol
Tm [2]: 36 °C

GCACATGGAAACATGCAC (..((((....))))..)
folding enthalpy [1]: -15.2 kcal/mol
Tm [2]: 28.2 °C

GCACATGGAAACATGCGC ((.((((....)))).))
folding enthalpy [1]: -48.8 kcal/mol
Tm [2]: 49.9 °C

GCACCACGAAAGTGATGC (((.(((....))).)))
folding enthalpy [1]: -36.5 kcal/mol
Tm [2]: 55.7 °C

GCACCACGAAAGTGTGC (((.(((....))))))
folding enthalpy [1]: -34.6 kcal/mol
Tm [2]: 58.6 °C

GCACCACGAAAGTGTTGC (((.(((....))).)))
folding enthalpy [1]: -35.9 kcal/mol
Tm [2]: 52.6 °C

GCACCAGGAAACCGGTGC (((((.(....).)))))
folding enthalpy [1]: -42.4 kcal/mol
Tm [2]: 58.3 °C

GCACCAGGAAACTGGCGC ((.((((....)))).))
folding enthalpy [1]: -41.4 kcal/mol
Tm [2]: 55.6 °C

GCACCATCGAAAGATTGC (((..(((....))))))
folding enthalpy [1]: -20 kcal/mol
Tm [2]: 29.1 °C

GCACCCGAAAGGGCCTGC ((((((....)))..)))
folding enthalpy [1]: -13.4 kcal/mol
Tm [2]: 34.5 °C

GCACCCTCGAAAGAGTGC (((..(((....))))))
folding enthalpy [1]: -23.1 kcal/mol
Tm [2]: 41.6 °C

GCACCGCGAAAGCACTGC (((..((....))..)))
folding enthalpy [1]: -8.63 kcal/mol
Tm [2]: 31.2 °C

GCACCGCGAAAGCGGAGC ((.((((....)))).))
folding enthalpy [1]: -16.4 kcal/mol
Tm [2]: 69 °C

GCACCGCGAAAGCGTCGC ((..(((....)))..))
folding enthalpy [1]: -12.8 kcal/mol
Tm [2]: 41.2 °C

GCACCGGCGAAAGCCTGC (((..(((....))))))
folding enthalpy [1]: -12.6 kcal/mol
Tm [2]: 39.1 °C

GCACCGGGAAACCGACGC ((..(((....)))..))
folding enthalpy [1]: -24.1 kcal/mol
Tm [2]: 38 °C

GCACCGGGAAACCGGCAC (..((((....))))..)
folding enthalpy [1]: -8.06 kcal/mol
Tm [2]: 28.3 °C

GCACCTCCGAAAGGATGC (((..(((....))))))
folding enthalpy [1]: -21.9 kcal/mol
Tm [2]: 36.5 °C

GCACCTGGAAACAGGTAC (.(((((....))))).)
folding enthalpy [1]: -13.2 kcal/mol
Tm [2]: 40.9 °C

GCACGACGAAAGTCTTGC (((.(((....))).)))
folding enthalpy [1]: -35.8 kcal/mol
Tm [2]: 53.7 °C

GCACGCACGAAAGTGTGC (((..(((....))))))
folding enthalpy [1]: -23.2 kcal/mol
Tm [2]: 52.6 °C

GCACGCGAAAGCGACTGC ((((((....)))..)))
folding enthalpy [1]: -12.6 kcal/mol
Tm [2]: 43.8 °C

GCACGCGAAAGCGATTGC ((((((....)))..)))
folding enthalpy [1]: -14.2 kcal/mol
Tm [2]: 45.9 °C

GCACGCGAAAGCGTCTGC ((((((....)))..)))
folding enthalpy [1]: -11.1 kcal/mol
Tm [2]: 47.4 °C

GCACGCGGAAACGCGCAC (..((((....))))..)
folding enthalpy [1]: -7.82 kcal/mol
Tm [2]: 31.1 °C

GCACGCGGAAACGCGCGC ((.((((....)))).))
folding enthalpy [1]: -23.5 kcal/mol
Tm [2]: 68.5 °C

GCACGGCCGAAAGGCTGC (((..(((....))))))
folding enthalpy [1]: -10 kcal/mol
Tm [2]: 45.1 °C

GCACGGCGAAAGCAGCGC ((.(.((....)).).))
folding enthalpy [1]: -21.1 kcal/mol
Tm [2]: 57.2 °C

GCACGGCGAAAGCATTGC (((..((....))..)))
folding enthalpy [1]: -16.6 kcal/mol
Tm [2]: 39.9 °C

GCACGGCGAAAGCCACGC ((..(((....)))..))
folding enthalpy [1]: -19.1 kcal/mol
Tm [2]: 54.9 °C

GCACGGCGAAAGCCAGGC ((..(((....)))..))
folding enthalpy [1]: -14.9 kcal/mol
Tm [2]: 55 °C

GCACGGCGAAAGCCCGGC ((..(((....)))..))
folding enthalpy [1]: -15.4 kcal/mol
Tm [2]: 50.1 °C

GCACGGCGAAAGCCTGGC ((..(((....)))..))
folding enthalpy [1]: -15.2 kcal/mol
Tm [2]: 51.7 °C

GCACGGCGAAAGCGATGC (((..((....))..)))
folding enthalpy [1]: -18.2 kcal/mol
Tm [2]: 47.2 °C

GCACGGGCGAAAGCCTGC (((..(((....))))))
folding enthalpy [1]: -12.7 kcal/mol
Tm [2]: 45.2 °C

GCACGGGGAAACCCATGC (((.(((....))).)))
folding enthalpy [1]: -29.5 kcal/mol
Tm [2]: 47 °C

GCACGGGGAAACCCGCGC ((.((((....)))).))
folding enthalpy [1]: -36.1 kcal/mol
Tm [2]: 58.4 °C
